Active and inactive are the calls of the source. No cut-off for these calls is given here.
Columns and labels:
[1] = Antioxidant activity assessed as DPPH radical scavenging activity at 100 uM incubated for 30 mins in dark by absorbance based analysis relative to control; assay type: functional
How it was run: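 The compound in DMSO was mixed with DPPH in EtOH (final 100 μM). It was incubated 30 min at 37 °C with stirring in the dark, and absorbance was read at 515 nm. Scavenging % = (C − E) × 100/C against the DPPH control.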

[2] = system: Brain; assay: Antioxidant activity in Wistar rat brain homogenate assessed as inhibition of FeSO4-induced lipid peroxidation by measuring TBARS scavenging activity at 100 uM preincubated with compound for 30 mins followed by FeSO4 addition and measured after 1 hrs by absorbance based microplate reader relative to control; assay type: functional, tissue-based; set-up: scale not given: the % may be the effect or the level left; conditions: time 90.0 min
How it was run: (§1)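 Whole brains of adult male Wistar rats (200–250 g) were homogenized 1/10 in PBS pH 7.4 and spun at 800 rcf. The supernatant was adjusted to 2.666 mg protein/mL and preincubated with EDTA and compound in DMSO for 30 min at 37 °C. FeSO₄ (final 10 μM) was added for 1 h at 37 °C. TBA/TCA reagent was added, then heating at 80 °C, and A540 was read against a TMP standard curve. Inhibition % was calculated versus the DMSO control; α-tocopherol served as the standard. IC₅₀ came from linear regression, mean ± SEM of three experiments.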

[3] = system: Brain; assay: Antioxidant activity in Wistar rat brain homogenate assessed as inhibition of FeSO4-induced lipid peroxidation preincubated with compound for 30 mins followed by FeSO4 addition and measured after 1 hrs by TBARS assay; assay type: functional, tissue-based; how it was run: as §1
[4] = molecular target: Alpha-glucosidase (Saccharomyces cerevisiae S288c, UniProt P53341+P38158+P07265); assay: Inhibition of Saccharomyces cerevisiae alpha-glucosidase using p-nitrophenyl-alpha-D-glucopyranoside as substrate pre-incubated for 10 mins followed by substrate addition and measured after 15 mins by absorbance based analysis; assay type: protein assay
[5] = system: Mus musculus; assay: Anti-hyperglycemic activity in CDI mouse assessed as decrease in blood glucose level at 50 mg/kg preadministered with compound for 30 mins followed by sucrose administration and measured after 30 mins by oral sucrose tolerance test relative to control; assay type: functional
How it was run: (§2)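 Sucrose 3 g kg⁻¹ given orally 30 min later. Caudal vein blood glucose measured by glucometer at 0, 0.5, 1, 1.5, 2 and 3 h; % variation of glycemia calculated relative to the 0 h level.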

[6] = system: Mus musculus; assay: Anti-hyperglycemic activity in CDI mouse assessed as blood glucose concentration at 50 mg/kg preadministered with compound for 30 mins followed by sucrose administration and measured after 3 hrs by oral sucrose tolerance test relative to control; assay type: functional; conditions: time 3.5 hrs; how it was run: as §2
[7] = system: Mus musculus; assay: Anti-hyperglycemic activity in CDI mouse assessed as reduction in blood glucose level at 100 mg/kg preadministered with compound for 30 mins followed by sucrose administration and measured upto 3 hrs by oral sucrose tolerance test relative to control; assay type: functional; set-up: scale not given: the % may be the effect or the level left; conditions: time < 3.5 hrs; how it was run: as §2
[8] = molecular target: T1, Alpha-glucosidase (Saccharomyces cerevisiae S288c) (UniProt P53341+P38158+P07265); assay: Mixed type inhibition of Saccharomyces cerevisiae alpha-glucosidase using p-nitrophenyl-alpha-D-glucopyranoside as substrate at 0.5 to 1 times of IC50 pre-incubated for 10 mins followed by substrate addition and measured after 15 mins by Lineweaver-Burk plot analysis; assay type: protein assay; conditions: time 25.0 min
How it was run: (§3)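 The same α-glucosidase protocol was used, with enzyme and inhibitor preincubated 10 min. Reactions were started with PNPG varied from 1 to 23.1 mM at 37 °C, quenched with […] and read at 405 nm. […] Mode was assigned from Lineweaver–Burk plots.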

[9] = system: Mus musculus; assay: Anti-hyperglycemic activity in CDI mouse assessed as reduction in blood glucose level preadministered with compound for 30 mins followed by sucrose administration and measured upto 3 hrs by oral sucrose tolerance test; assay type: functional, organism-based; conditions: dose 50-100 mg/kg, time <= 3.5 hrs; how it was run: as §2
[10] = Toxicity in CDI mouse; conditions: in vivo
[11] = system: COS-7; assay: Cytotoxicity against African green monkey COS-7 cells at 50 uM; assay type: toxicity, cell-based; conditions: chlorocebus aethiops, cos-7, 50 µM
[12] = system: Mus musculus; assay: Anti-hyperglycemic activity in CDI mouse assessed as reduction in blood glucose level at 50 mg/kg measured for 7 hrs by oral glucose tolerance test; assay type: functional, organism-based
[13] = system: Mus musculus; assay: Anti-hyperglycemic activity in CDI mouse assessed as reduction in glucose AUC at 50 mg/kg measured for 7 hrs by oral glucose tolerance test; assay type: functional, organism-based
[14] = molecular target: T1, Alpha-glucosidase (Saccharomyces cerevisiae S288c); assay: Non-competitive inhibition of Saccharomyces cerevisiae alpha-glucosidase using p-nitrophenyl-alpha-D-glucopyranoside as substrate at 1 to 2 times of IC50 pre-incubated for 10 mins followed by substrate addition and measured after 15 mins by Lineweaver-Burk plot analysis; assay type: protein assay; conditions: time 25.0 min; how it was run: as §3
[15] = molecular target: T1, Alpha-glucosidase (Saccharomyces cerevisiae S288c); assay: Mixed type inhibition of Saccharomyces cerevisiae alpha-glucosidase using p-nitrophenyl-alpha-D-glucopyranoside as substrate at 1 to 2 times of IC50 pre-incubated for 10 mins followed by substrate addition and measured after 15 mins by Lineweaver-Burk plot analysis; assay type: protein assay; conditions: time 25.0 min; how it was run: as §3
[16] = Antioxidant activity assessed as hydroxyl radical scavenging activity by measuring fluorescence intensity at 3 uM by Electron Paramagnetic Resonance based spectrophotometric analysis (reference value: 610 a.u.); assay type: functional
How it was run: (§4)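 Hydroxyl radicals generated by Fenton reaction: FeSO₄·7H₂O 20 μM (in acid water, pH 2.5) plus H₂O₂ 200 μM, with DMPO 6000 μM spin trap in PBS pH 7.4. Compound added in acetone at final 106, 60, 10.66 or 3.3 μM. The DMPO–OH quartet was recorded by EPR as the first derivative in a quartz flat cell, at 9.44 GHz, 8 mW microwave power, 0.1 mT modulation width. Intensity was taken as peak height of the second signal.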

[17] = Antioxidant activity assessed as hydroxyl radical scavenging activity by measuring fluorescence intensity at 10 uM by Electron Paramagnetic Resonance based spectrophotometric analysis (reference value: 610 a.u.); assay type: functional; how it was run: as §4
[18] = Antioxidant activity assessed as hydroxyl radical scavenging activity by measuring fluorescence intensity at 60 uM by Electron Paramagnetic Resonance based spectrophotometric analysis (reference value: 610 a.u.); assay type: functional; how it was run: as §4
[19] = Antioxidant activity assessed as hydroxyl radical scavenging activity by measuring fluorescence intensity at 106 uM by Electron Paramagnetic Resonance based spectrophotometric analysis (reference value: 610 a.u.); assay type: functional; how it was run: as §4
[20] = Antioxidant activity assessed as hydroxyl radical scavenging activity by Electron Paramagnetic Resonance based spectrophotometric analysis; assay type: functional; conditions: dose 3-106 µM
How it was run: (§5)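 Hydroxyl radicals came from a Fenton reaction: FeSO₄·7H₂O 20 μM (acid water, pH 2.5) plus H₂O₂ 200 μM, with DMPO 6000 μM spin trap in PBS pH 7.4. The compound in acetone was tested at final 106, 60, 10.66 and 3.3 μM. The DMPO–OH quartet was recorded by EPR (9.44 GHz, 8 mW, 0.1 mT modulation, 120 s sweep), and intensity was taken from the second-peak height.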

[21] = Antioxidant activity assessed as reduction in hydroxyl concentration at 10 uM by Electron Paramagnetic Resonance based spectrophotometric analysis relative to control; assay type: functional; set-up: scale not given: the % may be the effect or the level left; how it was run: as §5
[22] = Antioxidant activity assessed as inhibition of hydroxyl radical at 106 uM by Electron Paramagnetic Resonance based spectrophotometric analysis relative to control; assay type: functional; how it was run: as §5
[23] = Rattus norvegicus, Wistar, Brain

| Compound | Activity [1] [%] | Activity [2] [%] | IC50 [3, 23] [µM] | IC50 [4] [µM] | further results |
| --- | --- | --- | --- | --- | --- |
| COc1cc(/C=C2/C(=O)N(Cc3ccccc3)C(C(=O)NC3CCCCC3)c3ccccc32)cc(OC)c1O (stereo not given) | 36.2 | 96.8 | 2.2 | 61.3 | – |
| COc1cc(/C=C2/C(=O)N(c3ccccc3)C(C(=O)NC3CCCCC3)c3ccccc32)ccc1O (stereo not given) | 66.8 | 95.5 | 19.2 | 50.5 | – |
| COc1cc(/C=C2/C(=O)N(c3ccccc3)C(C(=O)NC3CCCCC3)c3ccccc32)cc(OC)c1O (stereo not given) | 40.6 | 97.8 | 4.8 | 60.1 | – |
| COc1cc(/C=C2/C(=O)N(c3ccc(F)cc3)C(C(=O)NC3CCCCC3)c3ccccc32)cc(OC)c1O (stereo not given) | 36.1 | 96.8 | 2.9 | 57.2 | – |
| COc1cc(/C=C2/C(=O)N(c3ccc(O)cc3)C(C(=O)NC3CCCCC3)c3ccccc32)ccc1O (stereo not given) | 72.2 | 96.4 | 22.7 | 92.8 | – |
| COc1cc(/C=C2/C(=O)N(c3ccc(F)cc3)C(C(=O)NC3CCCCC3)c3ccccc32)ccc1O (stereo not given) | 67.3 | 90.5 | – | 52.5 | – |
| COc1ccc2c(c1)/C(=C\c1ccc(O)c(OC)c1)C(=O)N(c1ccc(C(C)C)cc1)C2C(=O)NC(C)(C)C (stereo not given) | 69.2 | 95.4 | 11.3 | 31.5 | – |
| COc1cc(/C=C2/C(=O)N(c3ccc(C)cc3)C(C(=O)NC3CCCCC3)c3ccccc32)cc(OC)c1O (stereo not given) | 37.5 | 96.5 | 3.5 | 44.4 | – |
| COc1cc(/C=C2/C(=O)N(c3ccc(C(C)C)cc3)C(C(=O)NC(C)(C)C)c3ccccc32)cc(OC)c1O (stereo not given) | 37.6 | 96.8 | 2.4 | > 100 | – |
| VITAMIN E [listing 1 of 2 here] | – | – | – | – | IC50 [3]: 6.8 µM |
| VITAMIN E [listing 2 of 2 here] | 87.4 | 79.1 | – | – | – |
| COc1cc(/C=C2/C(=O)N(c3ccc(C)cc3)C(C(=O)NC3CCCCC3)c3ccccc32)ccc1O (stereo not given) | 72.7 | 70.7 | – | 30.2 | Activity ([5]; time 60.0 min): Active; Activity [6]: 20%; Activity [7]: 41%; inhibition [8]: Active; Activity [9]: Dose-Dependent Effect; Activity [10]: Non-Toxic; Activity [11]: Non-Toxic; Activity [12]: inactive; Activity [13]: inactive |
| COc1cc(/C=C2/C(=O)N(c3ccc(C(C)C)cc3)C(C(=O)NC(C)(C)C)c3ccccc32)ccc1O (stereo not given) | 67.3 | 92.4 | – | 68 | – |
| COc1cc(/C=C2/C(=O)N(c3ccc(C(F)(F)F)cc3)C(C(=O)NC3CCCCC3)c3ccccc32)ccc1O (stereo not given) | 65.9 | 64.3 | – | 13.7 | inhibition [14]: Active; Activity ([5]; time 60 min, 1 h): 26%; Activity [10]: Non-Toxic; Activity [11]: Non-Toxic; Activity [12]: inactive; Activity [13]: inactive |
| CC(C)c1ccc(N2C(=O)/C(=C/c3ccccc3)c3ccccc3C2C(=O)NC(C)(C)C)cc1 (stereo not given) | 0 | 6.1 | – | 50.6 | – |
| COc1cc(/C=C2/C(=O)N(c3ccc(C(C)C)cc3)C(C(=O)NC3CCCCC3)c3ccccc32)ccc1O (stereo not given) | 68 | 95.7 | 17.2 | 14.8 | inhibition [15]: Active; Activity ([5]; time 60 min, 1 h): 17% |
| COc1cc(/C=C2/C(=O)N(c3ccc(C(F)(F)F)cc3)C(C(=O)NC3CCCCC3)c3ccccc32)cc(OC)c1O (stereo not given) | 89.9 | 99.4 | 1.6 | > 100 | Activity ([5]; time 60.0 min): Active |
| COc1cc(/C=C2/C(=O)N(c3ccc(C(C)C)cc3)C(C(=O)NC3CCCCC3)c3ccccc32)cc(OC)c1O (stereo not given) | 35.4 | 97.7 | 1.4 | 33.1 | Flu intensity [16]: 464 a.u.; Flu intensity [17]: 412 a.u.; Flu intensity [18]: 256 a.u.; Flu intensity [19]: 150 a.u.; Activity [20]: Dose-Dependent Effect; Activity [21]: 25%; inhibition [22]: 76%; Activity ([5]; time 60.0 min): Active; Activity [6]: 29%; Activity [7]: 54%; Activity [9]: Dose-Dependent Effect |
| COc1cc(/C=C2/C(=O)N(Cc3ccccc3)C(C(=O)NC3CCCCC3)c3ccccc32)ccc1O (stereo not given) | 77.1 | 93.1 | – | 50.1 | – |
| COc1cc(/C=C2/C(=O)N(c3ccc(O)cc3)C(C(=O)NC3CCCCC3)c3ccccc32)cc(OC)c1O (stereo not given) | 33.1 | 98 | 9.8 | > 100 | – |
| O=c1c(O)c(-c2ccc(O)c(O)c2)oc2cc(O)cc(O)c12 | 97.9 | 95.7 | – | – | – |
